# Assay results from different studies.
# Protocols differ between the studies behind these lines.
# Cell line: U-937
# Effect on: cell growth or viability
Compound,technique,time,IC50 [nM]
COc1cc(Nc2nccc(-c3cnn4nc(OC)ccc34)n2)cc(C(F)(F)F)c1,ATP luminescence,,210
O=C1CCCCC1C1C2C=CC=CC1/C(=C/c1ccccc1)C2 (stereo not drawn),flow cytometry,,77
CC(C)C[C@H](NC(=O)[C@H](Cc1ccccc1)NC(=O)c1cnccn1)B(O)O,ATP luminescence,,4.4
CC(C)[C@H](N)C(=O)N1CCC[C@H]1B(O)O,ATP luminescence,48 h,> 60000
CC(=O)O[C@H]1C(=O)[C@@]2(C)[C@H]([C@H](OC(=O)c3ccccc3)[C@]3(O)C[C@H](OC(=O)[C@H](O)[C@@H](NC(=O)c4ccccc4)c4ccccc4)C(C)=C1C3(C)C)[C@]1(OC(C)=O)CO[C@@H]1C[C@@H]2O,,72 h,2.7
C#CCSc1nc(Sc2nnnn2-c2ccccc2)c2nnn(Cc3ccc(OC)cc3)c2n1,MTS,6 days,3230
CC[C@]1(O)C[C@H]2CN(CCc3c([nH]c4ccccc34)[C@@](C(=O)OC)(c3cc4c(cc3OC)N(C=O)[C@H]3[C@@](O)(C(=O)OC)[C@H](OC(C)=O)[C@]5(CC)C=CCN6CC[C@]43[C@@H]65)C2)C1,fluorescence,72 h,7.6
COc1cc(-c2ncn(/C=C\C(=O)OC(C)C)n2)cc(C(F)(F)F)c1,,72 h,223
CCC[C@H](Nc1nc(-c2ccc(NC(=O)NCC)c(OC)c2)ncc1C)c1cccnc1,fluorescence,72 h,33.1
CCCCCCCCC1=CC2C=CC=CC1C2C1CCCCC1=O (stereo not drawn),flow cytometry,,84
COc1cc2nccc(Oc3ccc(NC(=O)C4(C(=O)Nc5ccc(F)cc5)CC4)cc3)c2cc1OC,trypan blue,72 h,2990
CC(=O)OCCC1=CC2C=CC=CC1C2C1CCCCC1=O (stereo not drawn),flow cytometry,,167
Nc1nc(Nc2ccc3c(c2)CC[C@@H](N2CCCC2)CC3)nn1-c1cc2c(nn1)-c1ccccc1CCC2,trypan blue,72 h,1450
CCOC(=O)CCC1=CC2C=CC=CC1C2C1CCCCC1=O (stereo not drawn),flow cytometry,,51
N[C@@H](CC(=O)N1CCN(C(c2ccc(F)cc2)c2ccc(F)cc2)CC1)C(=O)N1Cc2ccccc2C1,ATP luminescence,48 h,27400
